Reference: PMC7114262 (Antiviral Research, 2005)

Legend:
[1] = Cytotoxicity, tetrazolium dye assay, static HEL monolayers; type: cell-based, human; conditions: human, static (confluent, serum-starved) HEL fibroblast monolayers
Method in brief: (§1)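 Confluent HEL fibroblasts serum-starved 48 h, then exposed to a range of compound concentrations without virus or methylcellulose. After 72 h, viability read by tetrazolium colorimetric dye at 470 nm, as a percentage of DMSO-matched control wells. CC50 obtained by linear regression of percent inhibition against concentration, reported as mean ± standard deviation of quadruplicate experiments.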

[2] = Cytotoxicity, tetrazolium dye assay, growing HEL monolayers; type: cell-based; conditions: human, growing HEL fibroblast monolayers
Method in brief: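 Cytotoxicity in growing HEL fibroblasts: cells not serum-starved, about 10% confluent when compound was added. Viability read by tetrazolium colorimetric dye after 72 h of exposure, as absorbance at 470 nm relative to DMSO-matched control wells. CC50 obtained by linear regression of percent inhibition versus concentration, reported as mean ± standard deviation of quadruplicate experiments.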

[3] = tested on: HCMV DNA; assay: HCMV DNA assay; type: cell-based, human cytomegalovirus
Method in brief: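 Confluent HEL cells serum-starved 48 h, then infected with HCMV at 2–5 pfu/cell with or without compound; 50 μM ganciclovir served as control. At 72 hpi, wells were frozen in PBS at −80 °C and thawed. DNA was denatured in NaOH/NaCl, neutralized with Tris pH 7.0, and baked onto nitrocellulose. Serial dilutions were probed 14 h at 42 °C with 32P nick-translated Towne genomic DNA and read by autoradiography; four independent experiments.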

[4] = tested on: cdk2, cyclin E, p53, and PCNA; assay: Immunoblot of HCMV-induced cell cycle regulatory proteins; type: cell-based, human; conditions: 24 hpi; 50 μM ganciclovir, 20 μM baicalein, 50 μM genistein
Method in brief: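 Confluent, serum-starved HEL cells given compound (20 or 50 μM final; 50 μM ganciclovir control) from 1 h before and throughout HCMV infection. Harvested at 24 hpi in SDS sample buffer and run on 8–10% SDS-PAGE. Immunoblotted for cdk2, cyclin E, p53 and PCNA (milk block, primary overnight at 4 °C, HRP secondary, ECL). Bands quantified by densitometry of scanned films.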

[5] = tested on: HCMV proteins (IE1-72, IE2-86, UL84, UL94); assay: Western blot / immunoprecipitation of HCMV proteins in infected HEL cells; type: cell-based, human cytomegalovirus
[6] = target: EGFR (Homo sapiens, UniProt P00533); assay: HCMV-mediated EGFR tyrosine phosphorylation; type: cell-based; conditions: shortly after infection; 20 μM baicalein, 50 μM genistein
[7] = tested on: Static HEL fibroblasts; assay: Cytotoxicity, tetrazolium dye assay, static HEL monolayers; type: cell-based, human; conditions: 20 μM (5.4 μg/ml) baicalein, 50 μM (13.5 μg/ml) genistein
Method in brief: as §1

[8] = tested on: HCMV DNA; assay: Reversibility of antiviral effect after drug removal; type: cell-based, human cytomegalovirus; conditions: drug removed at 72 hpi; 20 μM baicalein, 50 μM genistein
Method in brief: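 HEL cells infected with HCMV in presence of compound (20 or 50 μM) for 72 h. Medium then replaced with drug-free medium and replication allowed for a further 72 h. Viral DNA measured at 24 h intervals by 32P-probe dot blot hybridization; experiment reproduced twice.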

[9] = tested on: NF-κB; assay: EMSA of HCMV-mediated NF-κB activation; type: cell-based, human; conditions: 24 hpi; 20 μM baicalein, 50 μM genistein
[10] = tested on: HCMV tegument protein pp65; assay: HCMV nuclear translocation, pp65 fluorescence microscopy; type: cell-based, human cytomegalovirus; conditions: 6 hpi; 20 μM baicalein, 50 μM genistein
Method in brief: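 Confluent HEL fibroblasts on chamber slides, serum-starved overnight and chilled on ice. Ice-cold compound-containing or plain DMEM added 10 min before infection with HCMV at 2–5 pfu/cell ± compound: 1 h at 4 °C, then 1 h at 37 °C. Cells washed and kept 5 h at 37 °C ± compound. Methanol-fixed at −20 °C, stained with anti-pp65 (1:1000), fluorescein secondary (1:500) and DAPI; nuclear pp65 examined at 6 hpi.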

[11] = tested on: HCMV; conditions: ≤12 μM genistein, IE1-72 protein levels at 24 hpi; ref Slobbe-van Drunen et al., 1997; cited from earlier work
[12] = persons on a high soy diet, estimated; ref Adlercreutz et al., 1993; cited from earlier work

Chain of EGFR (P00533 25-1210): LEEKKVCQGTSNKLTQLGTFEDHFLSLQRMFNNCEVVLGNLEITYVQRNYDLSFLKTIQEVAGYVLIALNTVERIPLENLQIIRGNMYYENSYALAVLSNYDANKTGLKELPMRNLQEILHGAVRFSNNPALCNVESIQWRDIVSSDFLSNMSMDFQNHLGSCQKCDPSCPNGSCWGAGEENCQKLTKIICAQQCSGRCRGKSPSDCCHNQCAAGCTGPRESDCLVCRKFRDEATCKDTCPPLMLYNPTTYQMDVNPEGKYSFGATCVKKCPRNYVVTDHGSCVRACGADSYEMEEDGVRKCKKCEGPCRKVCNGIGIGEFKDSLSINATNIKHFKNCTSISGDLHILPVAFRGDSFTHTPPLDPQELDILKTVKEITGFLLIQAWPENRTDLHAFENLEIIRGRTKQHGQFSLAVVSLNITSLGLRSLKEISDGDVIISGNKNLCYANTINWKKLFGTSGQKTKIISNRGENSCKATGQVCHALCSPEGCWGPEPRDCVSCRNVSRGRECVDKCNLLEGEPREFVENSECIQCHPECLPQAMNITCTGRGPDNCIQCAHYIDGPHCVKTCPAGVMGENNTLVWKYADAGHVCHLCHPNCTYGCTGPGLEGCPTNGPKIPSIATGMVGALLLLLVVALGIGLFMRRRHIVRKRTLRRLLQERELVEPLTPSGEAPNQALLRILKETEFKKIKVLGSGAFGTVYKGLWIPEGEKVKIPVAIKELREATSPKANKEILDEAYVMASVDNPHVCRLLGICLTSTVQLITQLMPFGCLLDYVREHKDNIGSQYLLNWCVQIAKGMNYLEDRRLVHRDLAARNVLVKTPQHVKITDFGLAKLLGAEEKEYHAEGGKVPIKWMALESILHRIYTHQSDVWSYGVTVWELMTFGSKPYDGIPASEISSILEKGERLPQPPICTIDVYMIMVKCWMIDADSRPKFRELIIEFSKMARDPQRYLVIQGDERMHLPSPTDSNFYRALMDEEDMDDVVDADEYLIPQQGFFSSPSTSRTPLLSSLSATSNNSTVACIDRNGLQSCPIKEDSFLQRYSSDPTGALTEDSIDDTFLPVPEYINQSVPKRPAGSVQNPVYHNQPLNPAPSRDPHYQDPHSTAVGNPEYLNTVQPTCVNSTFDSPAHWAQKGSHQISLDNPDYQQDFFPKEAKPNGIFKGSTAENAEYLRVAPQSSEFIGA

Structure (SMILES) | CC50 at 72 h [1] | CC50 at 72 h [2] | HCMV-mediated increases in steady-state levels of cdk2, cyclin E, p53, and PCNA [4] | other results
O=c1cc(-c2ccc(O)cc2)oc2cc(O)cc(O)c12 [Apigenin] | > 100 µM | > 100 µM | – | –
O=c1cc(-c2ccccc2)oc2cc(O)c(O)c(O)c12 [Baicalein] | > 100 µM | > 100 µM | inhibited | HCMV DNA level ([3]; 20 μM baicalein, 72 hpi): reduced to nearly background levels; Levels of all three kinetic classes of HCMV proteins ([5]; 20 μM baicalein, immunoblot 24, 48, 72 hpi): reduced to nearly background levels; HCMV-induced EGFR phosphorylation [6]: reduced to background levels; Cytotoxicity in cell culture at concentration used for mechanism studies [7]: did not display obvious cytotoxicity; Reversibility of antiviral effects [8]: poorly reversible; HCMV induction of NF-κB [9]: absent; Nuclear accumulation of pp65 [10]: blocked
O=C(O)[C@H]1O[C@@H](Oc2cc3oc(-c4ccccc4)cc(=O)c3c(O)c2O)[C@H](O)[C@@H](O)[C@@H]1O [Baicalin] | > 400 µM | > 400 µM | – | –
O=c1c(-c2ccc(O)cc2)coc2cc(O)ccc12 [Daidzein] | > 200 µM | > 200 µM | – | –
O=c1c(O)c(-c2ccccc2)oc2cc(O)cc(O)c12 [Galangin] | > 400 µM | > 400 µM | – | –
Nc1nc(O)c2ncn(COC(CO)CO)c2n1 [Ganciclovir] | – | – | not affected | –
O=c1c(-c2ccc(O)cc2)coc2cc(O)cc(O)c12 [Genistein] | > 200 µM | 124 ± 52 µM | inhibited | inhibition at 50 µM ([3]; Human betaherpesvirus 5, read-out: Inhibition of HCMV DNA replication): ~95%; Inhibition of HCMV replication [11]: did not inhibit; IE1-72 level ([5]; 50 μM genistein, 24 hpi): slightly lower levels; Reduction of IE2-86 levels ([5]; 50 μM genistein, 24 hpi): ≤ 65%; UL84 and UL94 protein levels ([5]; 50 μM genistein, 48 and 72 hpi respectively): nearly background levels; Cytotoxicity in cell culture at concentration used for mechanism studies [7]: did not display obvious cytotoxicity; Reversibility of antiviral effects [8]: fully; HCMV induction of NF-κB [9]: absent; Steady-state serum levels [12]: 1 to 5 µM
O=c1cc(-c2ccc(O)c(O)c2)oc2cc(O)cc(O)c12 [Luteolin] | > 200 µM | 62 ± 10 µM | – | –
O=C1C[C@@H](c2ccc(O)cc2)Oc2cc(O)cc(O)c21 [Naringenin] | > 100 µM | > 100 µM | – | –
O=c1c(O)c(-c2ccc(O)c(O)c2)oc2cc(O)cc(O)c12 [Quercetin] | > 400 µM | > 400 µM | – | –
